Laboratory results from ChEMBL document CHEMBL1124069, “Synthesis and pharmacological characterization of a series of leukotriene analogues with antagonist and agonist activities” (1988).

Legend:
[1] = system: Cysteinyl leukotriene receptor (Cavia porcellus); assay: Ability to inhibit the contraction induced by 8 nM LTE4 on isolated guinea pig tracheal strips at 10 uM dose; % antagonism / % basal tension; conditions: Trachea
[2] = species on record: Cavia porcellus; assay: Ability to inhibit the contraction induced by 8 nM LTE4 on isolated guinea pig tracheal strips at 4 uM dose; % antagonism / % basal tension; assay type: functional, Trachea
[3] = species on record: Cavia porcellus; assay: Ability to inhibit the contraction induced by 8 nM LTE4 on isolated guinea pig tracheal strips at 1 uM dose; % antagonism / % basal tension; assay type: functional, Trachea
Outline: (§1)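 Guinea pig tracheal spirals were held at 2 g resting tension and stabilized for 60 min, with bath changes every 15 min. Tissues received two 10-min challenges with 8 nM LTE4, each followed by a 60-min wash. Test compound was then added for 10 min, noting any resting-tension change, before a third LTE4 challenge. % inhibition = (2nd−3rd)/2nd×100, corrected for paired vehicle tissue. Significance was tested by paired t test (p<0.05).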

[4] = species on record: Cavia porcellus; assay: Ability to inhibit the contraction induced by 8 nM LTE4 on isolated guinea pig tracheal strips at 5 uM dose; % antagonism / % basal tension; assay type: functional, Trachea
Outline: as §1

[5] = species on record: Cavia porcellus; assay: Ability to inhibit the contraction induced by 8 nM LTE4 on isolated guinea pig tracheal strips at 3.3 uM dose; % antagonism / % basal tension
[6] = species on record: Cavia porcellus; assay: Ability to inhibit the contraction induced by 8 nM LTE4 on isolated guinea pig tracheal strips at 50 uM dose; % antagonism / % basal tension, compound was checked against BaCl2 as agonist at specified concentration/14; assay type: functional, Trachea
Outline: as §1

[7] = species on record: Cavia porcellus; assay: Ability to inhibit the contraction induced by 8 nM LTE4 on isolated guinea pig tracheal strips at 10 uM dose; % antagonism / % basal tension, Agonist activity was too great to determine if there was any partial antagonism/100; assay type: functional; conditions: Trachea, filed as agonist
Outline: as §1

For CCCCCCCc1ccc(C/C=C\[C@@H](SCc2ccc(C(=O)O)cc2N)[C@@H](O)CCCC(=O)O)cc1, the Ratio [1] was 66.
Work on CCCc1c(OCC(O)COc2ccc3c(=O)cc(C(=O)O)oc3c2CCC)ccc(C(C)=O)c1O (stereo not drawn) [FPL-55712] yielded a Ratio [2] of 62.
Work on CCCCCCCc1ccc(C/C=C\[C@@H](Sc2ccc(Cl)c(Cl)c2)[C@@H](O)CCCC(=O)O)cc1 yielded a Ratio [1] of 2.
CCCCCCOc1ccccc1C/C=C\[C@@H](SCc1ccc(C(=O)O)cc1OC)[C@@H](O)CCCC(=O)O showed a Ratio [1] of 24.
CCCCC/C=C/c1ccc(C/C=C\[C@@H](SCc2ccc(C(=O)O)cc2OC)[C@@H](O)CCCC(=O)O)cc1 showed a Ratio [1] of 39.
CCCCCCCc1ccc(C/C=C\[C@@H](SCc2ccc(/C=C/C(=O)O)cc2)[C@@H](O)CCCC(=O)O)cc1 was tested, and the Ratio [1] was 38.
Work on CCCCCCCc1ccc(C/C=C\[C@@H](Sc2ccc(NC(C)=O)cc2)[C@@H](O)CCCC(=O)O)cc1 yielded a Ratio [1] of 4.
Work on CCCCCCCc1ccc(C/C=C\[C@@H](SCc2cc(C(=O)O)ccc2N)[C@@H](O)CCCC(=O)O)cc1 yielded a Ratio [1] of 39.
Compound CCCCCCCc1ccc(C/C=C\[C@@H](SCc2cccc(C(=O)O)c2)[C@@H](O)CCCC(=O)O)cc1 has a Ratio [3] of 16.
In the case of CCCCCCCc1ccc(C/C=C\[C@@H](SCc2ccc(N)c(C(=O)O)c2)[C@@H](O)CCCC(=O)O)cc1, the Ratio [1] is reported as 68.
Work on CCCCCc1ccc(C/C=C\[C@@H](SCc2ccc(C(=O)O)cc2OC)[C@@H](O)CCCC(=O)O)cc1 yielded a Ratio [1] of 43.
For CCCCCCCc1cccc(C/C=C\[C@@H](SCc2ccc(C(=O)O)cc2OC)[C@@H](O)CCCC(=O)O)c1, the Ratio [1] was 52 and the Ratio [4] was 45.
Work on CCCCCCOc1cccc(C/C=C\[C@@H](SCc2ccc(C(=O)O)cc2OC)[C@@H](O)CCCC(=O)O)c1 yielded a Ratio [5] of 32, a Ratio [1] of 86 and a Ratio [6] of 14.
CCCCCCCc1ccc(C/C=C\[C@@H](SCc2ccc(C(=O)O)cc2F)[C@@H](O)CCCC(=O)O)cc1 gave a Ratio [1] of 63.
CCCCCCCc1ccc(C/C=C\[C@@H](SCc2ccc(C(=O)O)cc2OC)[C@@H](O)CCCC(=O)O)cc1 gave a Ratio [1] of 74 and a Ratio [4] of 31.
CCCCCCOc1ccc(C/C=C\[C@@H](SCc2ccc(C(=O)O)cc2OC)[C@@H](O)CCCC(=O)O)cc1 was tested, and the Ratio [7] was “Agonist activity was too great to determine if there was any partial antagonism”.
With CCCCCCCc1ccc(C/C=C\[C@@H](SCc2ccccc2C(=O)O)[C@@H](O)CCCC(=O)O)cc1 the Ratio [1] was 39.
Compound CCCCCCCc1ccc(C/C=C\[C@@H](Sc2cccc(N)c2)[C@@H](O)CCCC(=O)O)cc1 has a Ratio [1] of 14.
CCCCCCCc1ccc(C/C=C\[C@@H](SCc2ccc(C(=O)O)c(N)c2)[C@@H](O)CCCC(=O)O)cc1 showed a Ratio [1] of 51.
For CCCCCCCc1ccc(C/C=C\[C@@H](SCc2ccc(C(=O)O)cc2[N+](=O)[O-])[C@@H](O)CCCC(=O)O)cc1, the Ratio [1] was 24.
CCCCCCCc1ccc(C/C=C\[C@@H](SCc2ccc(C(=O)O)cc2)[C@@H](O)CCCC(=O)O)cc1 was tested, and the Ratio [1] was 37.
CCCCC/C=C/c1cccc(C/C=C\[C@@H](SCc2ccc(C(=O)O)cc2OC)[C@@H](O)CCCC(=O)O)c1 was tested, and the Ratio [3] was 7 and the Ratio [1] was 57.
In the case of CCCCCCCc1ccc(C/C=C\[C@@H](SCc2cccc(/C=C/C(=O)O)c2)[C@@H](O)CCCC(=O)O)cc1, the Ratio [1] is reported as 34.
